The series can be described thus: Toxicity liver stage against HepG2, at 10uM. Type of series: cell-based. Further details: test concentration 10 uM, cell line HepG2-A16-CD81EGFP. The settings on record: human, HepG2-A16-CD81EGFP cells; read-out: INHIBITION
Summed up:
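Uninfected HepG2-A16-CD81EGFP cells, 3 × 10^3 per well, 1536-well, plated on prespotted compound at 10 μM final, parasite-free screening media added to match infected plates; puromycin 10 μM positive, DMSO 0.5% negative; run in parallel with 48 h PbLuc assay at 37 °C, 5% CO2; viability by CellTiter-Glo luminescence, normalized to controls.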
On to `O=C(c1cccnc1)N1CCN2C(=O)N(Cc3ccc(F)cc3)C[C@H]2C1`, for which the cytotoxicity at 10 µM was -0.756%.

`O=C1CCNc2ccccc2CN1Cc1ccco1`: the cytotoxicity at 10 µM was 1.22%.

Turning to `COC(=O)COn1c(SC)nc2ccccc2c1=O`, the cytotoxicity at 10 µM was -6.53%.

For `CC(C)(C)C1SCC(=O)Nc2c1c(O)nn2C1CCCC1` (stereo not drawn), the cytotoxicity at 10 µM was found to be 3.36%.

As for `CCNC(=O)NCc1nn(CCN2CCCC2)c(=O)c2ccccc12`, the cytotoxicity at 10 µM is -3.85%.

As for `O=C(NC1CCCC1)C1CCN(c2cc(-n3ccnc3)ncn2)CC1`, the cytotoxicity at 10 µM was -9.19%.

In the case of `CNC(=O)CS(=O)(=O)C1CCN(S(=O)(=O)c2cccnc2)CC1`, the cytotoxicity at 10 µM was -1.68%.

Turning to `Cn1cnc2c1C(COCC1CC1)CN(C(=O)c1ccsc1)C2` (stereo not drawn), the cytotoxicity at 10 µM is 4.73%.

As for `Cc1ccc(Sc2ccc(N3CCC(C(=O)O)CC3)nn2)cc1`, the cytotoxicity at 10 µM is -0.0154%.

On to `CC(C)C[C@H](N)COc1cccc(F)c1Oc1ccccc1`, for which the cytotoxicity at 10 µM is -5.08%.

`CN(C)c1cccc(C2CCN(c3ncccn3)CC2)n1`: the cytotoxicity at 10 µM is -8.41%.

As to `Cc1nn(C)cc1CN(Cc1ccccn1)Cc1ccccc1Cl`, the cytotoxicity at 10 µM was determined as 1.2%.

On to `CCC1CCCCN1C(=O)Cn1cnc(C#N)n1` (stereo not drawn), for which the cytotoxicity at 10 µM was -22.1%.

Consider `O=C1CC(C(=O)Nc2nnc(-c3cccs3)[nH]2)c2ccccc2N1` (stereo not drawn), for which the cytotoxicity at 10 µM was -0.921%.

Take `Fc1ccc2c(c1)CCC2NCc1ccc(N2CCOCC2)cc1` (stereo not drawn): the cytotoxicity at 10 µM is -1.54%.

On to `O=C(Nc1ccc2c(c1)C(=O)NC2=O)c1cccs1`, for which the cytotoxicity at 10 µM was -4.08%.

Consider `COCCn1nc(C(=O)N2CCOCC2C)ccc1=O` (stereo not drawn), for which the cytotoxicity at 10 µM was -8.97%.

With `COC(=O)N1CCCC(C(=O)NCCc2c[nH]c3cc(C)ccc23)C1` (stereo not drawn), the cytotoxicity at 10 µM is -5.95%.

Regarding `CCc1ccsc1C(=O)NC(C#N)CC(C)C` (stereo not drawn), the cytotoxicity at 10 µM is -15%.

Take `N#Cc1ccc(Cl)cc1NCC1CC1`: the cytotoxicity at 10 µM is -3.7%.

Turning to `CCC(c1ccc(F)cc1F)N1CCN(CCO)CC1` (stereo not drawn), the cytotoxicity at 10 µM is -4.34%.

Turning to `O=C(Nc1ccc(F)cc1F)NC1(CO)CCOCC1`, the cytotoxicity at 10 µM was -40.4%.

Regarding `COC(=O)CCNC(=O)c1c[nH]cc1-c1ccccc1OC`, the cytotoxicity at 10 µM amounted to 6.17%.

As for `COCCS(=O)(=O)NC(C)c1cccc(C)c1C` (stereo not drawn), the cytotoxicity at 10 µM came to 6.13%.

Turning to `COCCCn1ccc(NC(=O)NCCn2ccnc2)n1`, the cytotoxicity at 10 µM is -2.14%.

Turning to `CCC(NCc1nccn1C)c1nc(C(F)(F)F)cs1` (stereo not drawn), the cytotoxicity at 10 µM turned out to be 0.245%.

For the molecule `CCN(CC1CCCO1)S(=O)(=O)c1cc(NC(C)=O)ccc1C` (stereo not drawn), the cytotoxicity at 10 µM was 1.82%.

Turning to `CC(NC(=O)N1CCNC(=O)CC1)c1ccc(C(F)(F)F)cc1` (stereo not drawn), the cytotoxicity at 10 µM amounted to 13.7%.

Turning to `O=C(CN1CCC2(CCCCC2)C1)NCC(F)(F)F`, the cytotoxicity at 10 µM is -10.5%.

For the molecule `Cc1ccc(OCCN(C)Cc2ccc(S(=O)(=O)N(C)C)o2)cc1`, the cytotoxicity at 10 µM was -14.8%.

Take `COc1cccc(C(O)C(=O)N(C)CCc2ccccn2)c1` (stereo not drawn): the cytotoxicity at 10 µM turned out to be 0.413%.

As for `CCNC(c1ccc(F)cc1)c1cccnc1` (stereo not drawn), the cytotoxicity at 10 µM is 2.73%.

As for `O=C(NCCCc1nc(=O)[nH][nH]1)Nc1cccc(F)c1`, the cytotoxicity at 10 µM is -51.1%.

Take `CC(C)OCCCNC(=O)NCc1cccc(-n2ccnc2)c1`: the cytotoxicity at 10 µM turned out to be 18.5%.

In the case of `Cc1ccccc1CN(C)C(=O)c1ccoc1`, the cytotoxicity at 10 µM was 2.2%.

Regarding `O=C(NCc1nnc2n1CCCCC2)N1CCC2(CCCCC2)C1`, the cytotoxicity at 10 µM was -13.4%.

Consider `Cc1n[nH]c(C)c1C1CCCN1C(=O)CNC(=O)C(C)(C)C` (stereo not drawn), for which the cytotoxicity at 10 µM was -29%.

For the molecule `O=C(c1ccc2c(c1)OCO2)N1CCC[C@]2(C[C@H](OCC3CC3)CO2)C1`, the cytotoxicity at 10 µM was found to be 2.34%.

As for `CCN(CC)C(=O)[C@@H]1C[C@@H](NC(=O)c2cccc(N(C)C)c2)CN1C`, the cytotoxicity at 10 µM was 6.69%.

As for `Cn1c(C(N)=O)cc2c1CN(C(=O)C1CC(=O)N(C(C)(C)C)C1)CC2` (stereo not drawn), the cytotoxicity at 10 µM was -49.6%.

On to `COc1ccccc1OCCn1c(C)c(C)oc1=O`, for which the cytotoxicity at 10 µM is -3.05%.

Consider `Cn1nc(CN2CCCN(C3CCCC3)CC2)c2c(Cl)cccc21`, for which the cytotoxicity at 10 µM worked out at 11%.

Consider `CC1(C)CN(C(=O)c2cnc(CN3CCCC3)s2)CC[C@]1(C)O`, for which the cytotoxicity at 10 µM is -15.1%.

Take `NC(=O)c1csc(N2CCN(C3CCc4ccccc4C3)CC2)n1` (stereo not drawn): the cytotoxicity at 10 µM was determined as 1.67%.

Take `O=C(c1cc(=O)[nH]c(=O)[nH]1)N1CCCC(CO)(CC2CC2)C1` (stereo not drawn): the cytotoxicity at 10 µM is -3.02%.

As to `Nc1ncccc1CN1CCOCC1CC(=O)NCc1ccccn1` (stereo not drawn), the cytotoxicity at 10 µM is 9.66%.

For `Cc1nc(CN2CCCC(CCc3ccccc3C)C2)c[nH]1` (stereo not drawn), the cytotoxicity at 10 µM is -1.35%.

With `COc1ncc(C(=O)N2CCCC3(C=Cc4ccccc4O3)CC2)cn1` (stereo not drawn), the cytotoxicity at 10 µM came to 7.61%.

`COC(=O)c1ccc(N2CCN(C(=O)CCCc3cn[nH]c3)CC2)cc1`: the cytotoxicity at 10 µM was -4.32%.

Consider `Cc1cc(C(F)(F)F)nc(CNC(=O)CCCN2CCCCC2)n1`, for which the cytotoxicity at 10 µM is -53.1%.

In the case of `COCCc1noc(CN(C)c2nc(C)nc(C)c2C)n1`, the cytotoxicity at 10 µM worked out at 4.24%.

As to `Cc1cccc(CN2CCCC(O)(CNCCc3c[nH]cn3)C2=O)c1` (stereo not drawn), the cytotoxicity at 10 µM was found to be 1.31%.

Regarding `CNCc1cn(CC2CCN(Cc3cccs3)CC2)nn1`, the cytotoxicity at 10 µM is -4.47%.

For `C[C@@H]1CN(C2CCN(c3ccccc3F)CC2)C[C@]1(C)O`, the cytotoxicity at 10 µM is -2.19%.

As for `CCNc1ncc(C(=O)NC(CC)c2ccnn2C)cn1` (stereo not drawn), the cytotoxicity at 10 µM was -2.4%.

`O=C(CC1COCCN1)NCCc1nc(-c2ccccn2)no1` (stereo not drawn): the cytotoxicity at 10 µM is -0.849%.

On to `CC(C)C1CN(C(=O)c2cn3ccccc3n2)CCCN1CC1CC1` (stereo not drawn), for which the cytotoxicity at 10 µM is -13.6%.

`CCOCC(=O)N1CCC(Cc2nnc(SC)n2C)CC1`: the cytotoxicity at 10 µM is -53%.

As to `CC(C)CN1CCCC1c1ccc(C(=O)Nc2cn(C)nn2)s1` (stereo not drawn), the cytotoxicity at 10 µM was -4.69%.

With `Cn1ccc(C(=O)N2CCC3(CCC(=O)N(C4CCCC4)C3)CC2)n1`, the cytotoxicity at 10 µM is -6.19%.

Regarding `Cn1c(N2CCOCC2)nc2cc(C(=O)NCc3cccnc3)ccc21`, the cytotoxicity at 10 µM came out at 0.678%.

As for `COc1cnc(N2CCCN(Cc3ccc(F)cc3)CC2)nc1`, the cytotoxicity at 10 µM is -5.41%.

For `COc1cc(C)cc(-c2nc3c([nH]2)CCNC3)c1OC`, the cytotoxicity at 10 µM stood at 4.46%.

Turning to `COc1cc(C2CC(=O)Nc3c2nc2n3CCCC2)ccc1O` (stereo not drawn), the cytotoxicity at 10 µM is -4.27%.

On to `COc1ccc(CCN2C(=O)O[C@@H]3CN(C4CCSCC4)C[C@@H]32)cc1`, for which the cytotoxicity at 10 µM was found to be 1.6%.

On to `O=c1cc(-c2cccnc2)nc(-c2ccc(CN3CC[C@@H](O)C3)cc2)[nH]1`, for which the cytotoxicity at 10 µM was 2.89%.

Consider `Cc1cc2nc(C(C)C)cc(NC(C)c3nncn3C)n2n1` (stereo not drawn), for which the cytotoxicity at 10 µM was found to be 2.83%.

Turning to `CCc1cc(NCCCC2CCOC2)n2nccc2n1` (stereo not drawn), the cytotoxicity at 10 µM turned out to be 5.04%.

In the case of `CC(=O)N1CCC(NC(=O)N2CCN(c3cnccn3)CC2)CC1`, the cytotoxicity at 10 µM turned out to be 6.47%.

For the molecule `CCOc1ccc(CN2CCN(C(=O)c3cc(C4CC4)[nH]n3)CC2)cc1`, the cytotoxicity at 10 µM was 36.1%.

For the molecule `CN1CCOC(CN(C(=O)CN2CCCC2=O)c2nccs2)C1` (stereo not drawn), the cytotoxicity at 10 µM was -7.06%.

With `Cc1nn(C)c(Cl)c1C1CCCN1C(=O)c1ccc(O)nc1` (stereo not drawn), the cytotoxicity at 10 µM was -11.2%.

`CCOc1ccc2c(c1)CN(Cc1nc3c(cnn3C)c(=O)[nH]1)CC2`: the cytotoxicity at 10 µM was -0.373%.

For the molecule `Cc1ccc(-c2noc(CN3CCCC(Cn4cncn4)C3)n2)cc1` (stereo not drawn), the cytotoxicity at 10 µM was -7.12%.

Regarding `CN(CC(=O)N1CCCC1Cn1cccn1)Cc1ccccc1` (stereo not drawn), the cytotoxicity at 10 µM was -2.12%.

For the molecule `COc1cc(C)sc1C(=O)N1CCCC(n2nc(C)nc2C)C1` (stereo not drawn), the cytotoxicity at 10 µM was -13.6%.

Regarding `O=C(c1cc2ccccc2[nH]1)N1CCCCC1Cn1cccn1` (stereo not drawn), the cytotoxicity at 10 µM amounted to 1.27%.

In the case of `CC(NCc1ccccc1Cl)c1ccc(OCC(=O)NC2CC2)cc1` (stereo not drawn), the cytotoxicity at 10 µM was -12.7%.

As to `O=C(O)c1cc(S(=O)(=O)Nc2ccc(F)c(Cl)c2)cc2c1OCCO2`, the cytotoxicity at 10 µM was -2.33%.

For the molecule `CCc1noc(CN2CCN(CC(O)c3ccccc3)CC2)n1` (stereo not drawn), the cytotoxicity at 10 µM is 1.19%.

In the case of `Cc1cc(C2CCCN2CCC(=O)N2CCc3sccc3C2)no1` (stereo not drawn), the cytotoxicity at 10 µM is -16.1%.

Turning to `CN(Cc1ccsc1)C(=O)Nc1cccnc1N1CCCC1`, the cytotoxicity at 10 µM was -4.37%.

On to `CN(Cc1ccc2c(c1)OCCO2)C(=O)NCCc1cnn(C)c1`, for which the cytotoxicity at 10 µM was -9.12%.

Take `Cn1cnc(S(=O)(=O)NCCCN2CCOCC2)c1Cl`: the cytotoxicity at 10 µM is -11.2%.

With `O=C(Cc1noc2ccccc12)N1CCCC1c1noc(C2CC2)n1` (stereo not drawn), the cytotoxicity at 10 µM is 61.5%.

For the molecule `O=S(=O)(CCCN1CCCC1Cn1cncn1)c1ccccc1` (stereo not drawn), the cytotoxicity at 10 µM was -7.64%.

As to `c1ccc(C(OCCNC2CCc3ncnn3C2)c2ccccc2)cc1` (stereo not drawn), the cytotoxicity at 10 µM was -18.4%.

On to `Cc1ccoc1C(=O)NCC(Cc1ccc(F)cc1)C(N)=O` (stereo not drawn), for which the cytotoxicity at 10 µM was -0.77%.

`CC(C)c1nc(CN2CCCCC2)cs1`: the cytotoxicity at 10 µM amounted to 20.2%.

Regarding `Cn1cc(CN2Cc3c(cnn3C)C(COCC3CC3)C2)cn1` (stereo not drawn), the cytotoxicity at 10 µM is -2.8%.

For `O=S(=O)(C1CC1)N1CC[C@@H](OCC2CC2)[C@@H]1Cc1ccncc1`, the cytotoxicity at 10 µM is 10.9%.

As for `c1cc(-c2ccc3nc(C4CCN(CC5CC5)CC4)nn3c2)ccn1`, the cytotoxicity at 10 µM is -0.966%.

As for `CN(Cc1cccnc1)C1CC2(CCN(c3ccccn3)CC2)C1`, the cytotoxicity at 10 µM was determined as 2.86%.

On to `CCc1cccc2c(CC(=O)N(C)CCN(C)C)c(C)[nH]c12`, for which the cytotoxicity at 10 µM is 1.26%.

Regarding `COc1ncccc1CN1C[C@@H]2OCCN(CCN(C)C)[C@@H]2C1`, the cytotoxicity at 10 µM is 11.8%.

In the case of `CC(C)CN1CC[C@H]2OCC[C@@H](C(=O)N3CCCO3)[C@@H]2C1`, the cytotoxicity at 10 µM worked out at 3.45%.

For `O=c1[nH]c2cn(-c3cccc(F)c3)c(=O)n2[nH]1`, the cytotoxicity at 10 µM is -0.687%.

For the molecule `CCCN1C[C@@H]2CC[C@H]1CN(Cc1cccc(-n3cccn3)c1)C2`, the cytotoxicity at 10 µM was -1.69%.

The values are drawn from ChEMBL document CHEMBL4513216, “Probing the Open Global Health Chemical Diversity Library for Multistage-Active Starting Points for Next-Generation Antimalarials” (ACS Infect Dis, 2020).
